{"source": "ChEMBL document CHEMBL1159115", "about": "“Piperidine-derived gamma-secretase modulators” (Bioorg Med Chem Lett, 2010)", "key": {"[1]": {"experiment": "Half life in dog at 1 mg/kg, iv and 1 mg/kg, po", "format": "ADME, organism-based, Canis lupus familiaris", "conditions": "in vivo", "method_in_brief": "(§1)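 Dog PK: iv and oral doses each 1 mg/kg; data from a single animal. Oral bioavailability was measured with the sodium salt in 1% methylcellulose vehicle.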"}, "SH-SY5Y": {"system": "SH-SY5Y", "experiment": "Cytotoxicity against human SH-SY5Y cells after 24 hrs by WST1 assay", "format": "cell-based"}, "[2]": {"experiment": "Drug level in mouse blood at 5 mg/kg, po after 2 hrs", "format": "ADME, organism-based", "set-up": "dose 5 mg/kg, route oral", "conditions": "read-out: Drug uptake", "method_in_brief": "(§2)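 Mice dosed orally at 5 mg/kg in 1% (w/v) aqueous methylcellulose. Blood and brain sampled 2 h post-dose; brain:blood ratio derived from these levels; mean of three mice.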"}, "[3]": {"experiment": "Half life in rat at 1 mg/kg, iv and 3 mg/kg, po", "format": "ADME, organism-based", "conditions": "in vivo", "method_in_brief": "(§3)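 Rat PK: iv 1 mg/kg paired with oral 3 mg/kg or 2 mg/kg; values are the mean from three animals. Oral bioavailability was measured with the sodium salt in 1% methylcellulose vehicle.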"}, "Gamma-secretase [4]": {"target": "Gamma-secretase", "experiment": "(§4) Inhibition of gamma-secretase in human SHSY5Y cells expressing human recombinant APP assessed as decrease in Abeta42 level after 24 hrs by DELFIA", "format": "cell-based", "conditions": "sh-sy5y"}, "[5]": {"target": "T1, Gamma-secretase (Homo sapiens) (UniProt Q96BI3+Q9NZ42+Q8WW43+P49768+Q92542+P49810)", "experiment": "as §4", "format": "cell-based", "conditions": "SH-SY5Y"}, "[6]": {"experiment": "Drug level in mouse brain at 5 mg/kg, po after 2 hrs", "format": "ADME, organism-based", "set-up": "dose 5 mg/kg, route oral", "conditions": "read-out: Drug uptake", "method_in_brief": "as §2"}, "Gamma-secretase [7]": {"target": "Gamma-secretase", "experiment": "(§5) Inhibition of gamma-secretase in human SHSY5Y cells expressing human recombinant APP assessed as increase in Abeta38 level after 24 hrs by DELFIA", "format": "cell-based", "conditions": "sh-sy5y"}, "[8]": {"target": "T1, Gamma-secretase (Homo sapiens)", "experiment": "as §5", "format": "cell-based", "conditions": "SH-SY5Y"}, "CV-1": {"system": "CV-1", "experiment": "Inhibition of gamma-secretase expressed in african green monkey CV1 cells coexpressing Gal4 DNA-binding/transactivation domain assessed as inhibition of notch processing by luciferase reporter assay at 20 uM", "format": "cell-based"}, "[9]": {"experiment": "Half life in mouse at 3 mg/kg, iv and 10 mg/kg, po", "format": "ADME, organism-based", "conditions": "in vivo", "method_in_brief": "(§6)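 Mouse PK: single iv dose of 3 mg/kg and oral dose of 10 mg/kg; data are the mean from three animals.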"}, "[10]": {"experiment": "Oral bioavailability in mouse at 10 mg/kg", "format": "ADME, organism-based", "conditions": "in vivo", "method_in_brief": "as §6"}, "[11]": {"experiment": "Clearance in dog blood at 1 mg/kg, iv and 1 mg/kg, po", "format": "ADME, organism-based, Canis lupus familiaris", "method_in_brief": "as §1"}, "Gamma-secretase [12]": {"target": "Gamma-secretase", "experiment": "Inhibition of gamma-secretase in human SHSY5Y cells expressing human recombinant APP assessed as decrease in total Abeta level after 24 hrs by DELFIA", "format": "cell-based", "conditions": "sh-sy5y"}, "Gamma-secretase [13]": {"target": "Gamma-secretase", "experiment": "Inhibition of gamma-secretase in human SHSY5Y cells expressing human recombinant APP assessed as amyloid beta40 formation by ELISA", "format": "cell-based", "conditions": "sh-sy5y; in the assay text read “amyloid beta42 formation” for “amyloid beta40 formation”", "method_in_brief": "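SH-SY5Y cells overexpressing human APP Swedish variant exposed to compound for 48 h; Aβ40 (and Aβ42) in the cell medium quantified by ELISA, either Meso Scale Discovery or AlphaLISA format. Compounds also cross-screened for inhibition of Notch processing.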"}, "[14]": {"experiment": "Oral bioavailability in rat at 3 mg/kg", "format": "ADME, organism-based", "conditions": "in vivo", "method_in_brief": "as §3"}, "[15]": {"experiment": "Inhibition of gamma-secretase expressed in african green monkey CV1 cells coexpressing Gal4 DNA-binding/transactivation domain assessed as inhibition of notch processing by luciferase reporter assay", "format": "cell-based", "conditions": "CV-1"}, "[16]": {"experiment": "Volume of distribution at steady state in rat at 1 mg/kg, iv and 3 mg/kg, po", "format": "ADME, organism-based", "conditions": "in vivo, read-out: Vdss", "method_in_brief": "as §3"}, "[17]": {"experiment": "Clearance in mouse blood at 3 mg/kg, iv and 10 mg/kg, po", "format": "ADME, organism-based", "method_in_brief": "as §6"}, "[18]": {"experiment": "Clearance in rat blood at 1 mg/kg, iv and 3 mg/kg, po", "format": "ADME, organism-based", "method_in_brief": "as §3"}, "[19]": {"experiment": "Volume of distribution at steady state in mouse at 3 mg/kg, iv and 10 mg/kg, po", "format": "ADME, organism-based", "conditions": "in vivo, read-out: Vdss", "method_in_brief": "as §6"}, "[20]": {"experiment": "Oral bioavailability in dog at 1 mg/kg", "format": "ADME, organism-based, Canis lupus familiaris", "conditions": "in vivo", "method_in_brief": "as §1"}, "[21]": {"experiment": "Volume of distribution at steady state in dog at 1 mg/kg, iv and 1 mg/kg, po", "format": "ADME, organism-based, Canis lupus familiaris", "conditions": "in vivo, read-out: Vdss", "method_in_brief": "as §1"}, "Gamma-secretase [22]": {"target": "Gamma-secretase", "experiment": "Inhibition of gamma-secretase in human SHSY5Y cells expressing human recombinant APP assessed as effect on Abeta40 level after 24 hrs by DELFIA", "format": "cell-based", "conditions": "sh-sy5y"}, "Gamma-secretase [23]": {"target": "Gamma-secretase", "experiment": "Inhibition of gamma-secretase in human SHSY5Y cells expressing human recombinant APP assessed as amyloid beta42 formation by ELISA", "format": "cell-based", "conditions": "sh-sy5y; in the assay text read “amyloid beta40 formation” for “amyloid beta42 formation”", "method_in_brief": "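SH-SY5Y cells overexpressing human APP Swedish variant were incubated with compound for 48 h. Secreted Aβ42 and Aβ40 were measured by immunoassay (MSD electrochemiluminescence or AlphaLISA).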"}}, "data": [{"smiles": "CC(C)CC[C@H](c1ccc(C(F)(F)F)nc1)N1CC[C@@H](CC(=O)[O-])C[C@H]1c1ccc(C(F)(F)F)cc1.[Na+]", "values": [{"measurement": "half-life", "setting": "[1]", "result": 5.2, "unit": "h"}, {"measurement": "IC50", "setting": "SH-SY5Y", "result": 100, "unit": "µM"}, {"measurement": "concentration at 2 h", "setting": "[2]", "result": 5.6, "unit": "µM"}, {"measurement": "half-life", "setting": "[3]", "result": 6.6, "unit": "h"}, {"measurement": "pIC50", "setting": "Gamma-secretase [4]", "result": 6}, {"measurement": "Activity", "setting": "[5]", "result": "Dose-dependent effect"}, {"measurement": "concentration at 2 h", "setting": "[6]", "result": 4.2, "unit": "µM"}, {"measurement": "pEC50", "setting": "Gamma-secretase [7]", "result": 6.3}, {"measurement": "Activity", "setting": "[8]", "result": "Dose-dependent effect"}, {"measurement": "inhibition", "setting": "CV-1", "result": 24, "unit": "%"}, {"measurement": "half-life", "setting": "[9]", "result": 4.3, "unit": "h"}, {"measurement": "bioavailability", "setting": "[10]", "result": "> 100", "unit": "%"}, {"measurement": "clearance", "setting": "[11]", "result": 3, "unit": "mL/min/kg"}, {"measurement": "pIC50", "setting": "Gamma-secretase [12]", "result": 4}, {"measurement": "pIC50", "setting": "Gamma-secretase [13]", "result": 6.5}, {"measurement": "bioavailability", "setting": "[14]", "result": "> 100", "unit": "%"}, {"measurement": "IC50", "setting": "[15]", "result": "> 20", "unit": "µM"}, {"measurement": "Vd", "setting": "[16]", "result": 2.3, "unit": "L/kg"}, {"measurement": "clearance", "setting": "[17]", "result": 4, "unit": "mL/min/kg"}, {"measurement": "clearance", "setting": "[18]", "result": 4, "unit": "mL/min/kg"}, {"measurement": "Vd", "setting": "[19]", "result": 1.4, "unit": "L/kg"}, {"measurement": "bioavailability", "setting": "[20]", "result": 72, "unit": "%"}, {"measurement": "Vd", "setting": "[21]", "result": 1.1, "unit": "L/kg"}, {"measurement": "pIC50", "setting": "Gamma-secretase [22]", "result": 4.4}, {"measurement": "pIC50", "setting": "Gamma-secretase [23]", "result": 5.2}]}]}
